Reference: ChEMBL document CHEMBL1123309, “Esters and lactones of phenolic amino carboxylic acids: prodrugs for iron chelation” (J Med Chem, 1986)
Several values for one entry are separate records, joined by “and”; a condition that tells them apart may be missing. Equal values may be shown once.

How the values were obtained:
[1] = Compound was evaluated for lethal dose after intraperitoneal administration using iron overload rat model; format: toxicity, organism-based; details: in vivo, ip
Mus musculus [2] = experiment: BDF1 male mice were administered with 300 mg/kg intraperitoneally and number of survivors was determined out of 10 tested; format: functional; details: route intraperitoneal
Summary of the method: (§1)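 Male BDF1 mice were iron-loaded by transfusion of canine red cells. The cells were heparinised, washed twice in isotonic saline and heated at 50 °C for 30 min. Dosing started two days after the last transfusion, once daily for 7 consecutive days. Compounds were given in distilled water or as a fine aqueous suspension with Polysorbate 80 (2% final). Toxic signs were recorded daily and survivors counted per group.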

Mus musculus [3] = experiment: BDF1 male mice were administered with 250 mg/kg orally and percent change in iron levels was determined in Spleen; format: functional; details: route oral
Summary of the method: (§2)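 Hypertransfused male BDF1 mice (canine red cells, washed and heated at 50 °C for 30 min) were dosed orally for 7 days with compound in distilled water or a fine suspension with Polysorbate 80 (2% final). Daily group urine and pooled feces (1 N HCl digest, 90 °C, 30 min, triplicate) were collected, and liver and spleen were homogenized. Iron was measured by atomic absorption and reported as % change vs transfused control.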

Mus musculus [4] = experiment: BDF1 male mice were administered with 250 mg/kg orally and percent change in iron levels was determined in Feces; format: functional; details: route oral; summary of the method: as §2
Mus musculus [5] = experiment: BDF1 male mice were administered with 250 mg/kg orally and percent change in iron levels was determined in Liver; format: functional; details: route oral; summary of the method: as §2
Mus musculus [6] = experiment: BDF1 male mice were administered with the compound and number of survivors was determined at a dose 250 mg/kg peroral out of 10 tested; format: functional; details: route oral; summary of the method: as §1
Mus musculus [7] = experiment: BDF1 male mice were administered with 250 mg/kg orally and percent change in iron levels was determined in Urine; format: functional; details: route oral; summary of the method: as §2
Rattus norvegicus [8] = experiment: Percent change in iron levels was determined in urine using iron overload rat model where the route of administration is Peroral; format: functional
Rattus norvegicus [9] = experiment: Percent change in iron levels was determined in urine using iron overload rat model where the route of administration is Intraperitoneal; format: functional
Rattus norvegicus [10] = experiment: Percent change in iron levels was determined in feces using iron overload rat model where the route of administration is Intraperitoneal; format: functional

Structure (SMILES): CCOC(=O)C(NCCNC(C(=O)OCC)c1ccccc1O)c1ccccc1O (stereo unspecified)
- LD50 [1]: ≥ 800 mg/kg

Structure (SMILES): COC(=O)CN(Cc1ccccc1O)CC1CN(Cc2ccccc2O)CC(=O)O1 (stereo unspecified)
- No. of survivors (Mus musculus [2]): 10

Structure (SMILES): O=C(CN(CCN(CC(=O)OCc1ccccc1)Cc1ccccc1O)Cc1ccccc1O)OCc1ccccc1
- Iron change (Mus musculus [3]): -21%
- Iron change (Mus musculus [4]): -10%
- Iron change (Mus musculus [5]): -10%
- No. of survivors (Mus musculus [6]): 10
- Iron change (Mus musculus [7]): 62%

Structure (SMILES): O=C(O)C(NCCNC(C(=O)O)c1ccccc1O)c1ccccc1O (stereo unspecified)
- Iron change (Rattus norvegicus [8]): 19% and 31%
- Iron change (Rattus norvegicus [9]): 484%
- LD50 [1]: 175 mg/kg
- Iron change (Rattus norvegicus [10]): 111%
